Bioassay records (PubChem)
Hits are enriched below; roughly 12% of the tested compounds scored in any of these assays.
KCC2 mod: modulates chloride dependent transport by human KCC2 | Q9H2X9 | KCC2 cells, thallium flux FluoZin-2 fluorescence | B-score of Tl+ flux slope (higher = more flux/activation; lower = inhibition) at 10 µM | 190,000 tested, 2.2% active | AID 1456;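 active = thallium flux slope and its plate-corrected score both differing from the plate sample mean at a set confidence after two filtering rounds, in either direction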;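 also: slope of fluorescence scaled to starting intensity during 10 to 20 s after thallium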
WT yeast gro inh: growth inhibition of WT yeast, mitochondrial fusion screen; 190,000 tested, 2.1% active; inhibition, % at 10 µM; mitochondrial fusion phenotypic screen, WT strain; in the data active = inhibition above about 58%; tested in S. cerevisiae
Diaphorase act: activates diaphorase or chemically reduces, flagging diaphorase assay artifacts | Diaphorase/resazurin coupled assay, resorufin fluorescence, 16 min; hits give high values; 1 = vehicle wells, 0 = NADH-free wells | activation factor at 20 µM | 190,000 tested, 0.005% active | AID 1229;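 active = diaphorase activity raised at least twofold by the compound at 20 µM; inactive = activation factor below 2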
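Assay system: Purified diaphorase enzyme from Clostridium kluyveri | Amount: Enzyme 0.07 U/mL final | Dosing: Compound 20 µM once, DMSO 1% | Timing: 16 min reaction at room temperature | Detection: Fluorescence, excitation 544 nm and emission 590 nm | Evaluation: Higher resorufin formation from activation or reduction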
ROMK primary: modulators of human ROMK potassium channel; 130,000 tested, 2% active; Tet-inducible ROMK, thallium flux fluorescence; actives lie on both sides; B-score at 10 µM;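 active = signal ratio slope over the read window, or its plate-corrected B-score, at least 3 SD from the plate mean, either direction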;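 also: B-score of the F/F0 ratio slope over 7 to 12 s after thallium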
Target sequence (P48048 whole entry, looked up): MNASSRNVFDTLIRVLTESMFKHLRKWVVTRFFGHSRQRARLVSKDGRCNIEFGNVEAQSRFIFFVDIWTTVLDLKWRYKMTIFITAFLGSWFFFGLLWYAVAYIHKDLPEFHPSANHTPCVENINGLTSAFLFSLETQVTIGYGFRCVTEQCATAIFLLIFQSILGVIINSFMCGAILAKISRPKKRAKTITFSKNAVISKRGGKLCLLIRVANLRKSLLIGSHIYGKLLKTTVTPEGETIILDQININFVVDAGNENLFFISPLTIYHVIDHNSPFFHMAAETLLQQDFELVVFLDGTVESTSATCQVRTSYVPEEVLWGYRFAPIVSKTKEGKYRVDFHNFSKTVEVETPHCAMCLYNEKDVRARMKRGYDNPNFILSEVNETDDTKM
L major viab: inhibitors of Leishmania major promastigote growth. Leishmania major promastigotes, resazurin fluorescence viability. AID 1063. 200,000 tested, 9% active. inhibition, % at 10 µM; in the data active = inhibition above about 50%;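 also: promastigotes grown with compound for 44 hours at 28 °C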
Diaph inh CS: inhibits diaphorase or chemically oxidizes, flagging diaphorase assay artifacts | diaphorase resazurin-to-resorufin fluorescence, NADH, 16 min; bacterial (C. kluyveri) enzyme, not human | inhibition, % at 20 µM | AID 1217 | 190,000 tested, 0.69% active;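 active = primary screen inhibition at 20 µM above a set limit, cut at about 50% in these data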;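 also: plate controls were DMSO with full reaction for no effect and wells lacking NADH for full effect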
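Assay system – diaphorase enzyme from Clostridium kluyveri · Amount – diaphorase 0.14 U/mL (working solution) · Times – reaction incubation of 16 min at room temperature · Controls – No-NADH positive control and DMSO neutral control · Signal – resorufin fluorescence 544/590 nm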
KCC2 secondary: KCC2 (human) modulation, secondary assay. AID 1713. shares compounds with KCC2 mod. 3,700 tested, 15% active. normalised thallium flux (F/F0 slope) at 10 µM. HEK293-KCC2, thallium flux, FluoZin2 fluorescence; hits give high values;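 active = thallium flux slope above the same plate's solvent-only control mean plus 3 SD; inconclusive = the two replicate wells disagree; inactive = no significant difference from solvent-only control wells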
KCC2 bumet counter: thallium flux persisting under bumetanide in KCC2 cells, counter-screen secondary assay. shares compounds with KCC2 mod. HEK293-KCC2 + bumetanide/ouabain, thallium flux FluoZin2; hits give high values. normalized thallium flux at 10 µM. 3,700 tested, 49% active;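 active = thallium entry rate above the same plate's blocked-transporter control wells by more than 3 SD; inconclusive = the two repeat wells disagree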;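 also: raw slope of fluorescence over initial fluorescence between 10 and 20 s after thallium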
KCC2 sec2: confirmation of human KCC2 transport modulators; shares compounds with KCC2 mod; HEK293-KCC2, thallium flux FluoZin2 fluorescence; actives lie on both sides; F/F0 rise rate, 10–20 s post-thallium; normalized thallium flux at 10 µM; 3,700 tested, 23% active;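 active = thallium flux slope more than 3 SD above or below the plate's solvent-only control mean, mostly below; inconclusive = the two repeat wells disagreed; inactive = no significant shift from solvent-only controls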;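 also: raw slope with 0.1% DMSO as baseline and bumetanide as block control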
HEK counter1: counter-screen for KCC2 modulators: effect in parental HEK293 cells | thallium flux FluoZin2, ouabain; baseline-ratio fluorescence slope, 10–20 s after thallium | thallium flux rate (normalised fluorescence) at 10 µM | 3,700 tested, 46% active | shares compounds with KCC2 mod;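 active = thallium flux rate significantly above the same plate's solvent-only control wells, beyond their mean plus 3 SD; inconclusive = the two replicate wells gave conflicting results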
KCC2 ouabain: modulates human KCC2 on retest with ouabain | shares compounds with KCC2 mod | HEK293-KCC2, thallium flux FluoZin2 fluorescence; bidirectional: low = inhibitor, high = activator | raw Tl+ flux slope (below DMSO = inhibition, above = activation) at 10 µM | 3,700 tested, 48% active;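 active = thallium flux slope beyond 3 SD from same-plate DMSO control mean in most replicates, usually higher, sometimes lower; inconclusive = repeat tests gave conflicting results; inactive = no significant difference from controls in most replicates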;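 also: slope of initial-normalized fluorescence between seconds 10 and 20 after thallium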
HEK counter2: counter-screen for KCC2 modulators: effect in parental HEK293 cells; shares compounds with KCC2 mod; thallium flux FluoZin-2 fluorescence slope; thallium flux slope at 10 µM; 3,700 tested, 33% active; AID 1718;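 active = thallium flux slope above the same plate's solvent-control mean plus 3 SD in both duplicate wells; inconclusive = duplicate wells that disagreed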;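 also: run without ouabain in cells lacking the KCC2 cotransporter; slope of fluorescence scaled to its starting value between 10 and 20 s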
Active calls of the source: *; i = inactive; ? = inconclusive; · = no result shown.

SMILES	KCC2 mod	WT yeast gro inh	Diaphorase act	ROMK primary	L major viab	Diaph inh CS	KCC2 secondary	KCC2 bumet counter	KCC2 sec2	HEK counter1	KCC2 ouabain	HEK counter2
Cc1ccc2cn[nH]c2c1[N+](=O)[O-]	0.34	-1	0.9	1.2	-1	10	·	·	·	·	·	·
O=C(Cc1ccc(Br)cc1)Nc1cccc(-c2cn3c(n2)SCC3)c1	-1.8	8	0.9	-1.6	40	13	·	·	·	·	·	·
CC(=O)c1cccc(NC(=O)NC(C)c2ccncc2)c1 (stereo not given)	0.45	-2	1.1	0.45	-7	-12	·	·	·	·	·	·
CCOC(=O)c1ccccc1NC1OC(=O)c2ccccc21 (stereo not given)	-3.9*	36	0.8	0.017	-2	17	?	0.0079	0.03	?	0.021	?
O=C1C2CCCN2C(c2ccccc2F)N1c1cccc(Cl)c1 (stereo not given)	-3.7*	7	0.8	·	-7	21	0.0073	?	0.031	?	0.02	0.012
CC1=CC2=NC(=O)/C(=C/c3coc4ccc(Cl)cc4c3=O)C(=N)N2O1	-9.5*	·	·	·	·	·	0.004*	-0.0043*	0.015*	0.00044*	0.0026*	0.0026*
CN(C)CCC(=O)NCC1OCCc2ccccc21 (stereo not given)	0.65	-6	1	1.1	-3	5	·	·	·	·	·	·
FC(F)(F)c1cnc(-c2cnc(-c3cccnc3)nc2)c(Cl)c1	·	8	0.9	0.86	-6	7	·	·	·	·	·	·
CCCCN(C)CCNC(=O)CCNC(=O)Cn1ccc2ccccc2c1=O	-0.12	0	1	-0.048	-10	3	·	·	·	·	·	·
O=[N+]([O-])c1ccccc1NC1CCN(Cc2ccccc2)CC1	-2.4	·	·	-1.2	·	·	·	·	·	·	·	·
O=C(Cc1csc(Nc2nc(=S)[nH]c3ccccc23)n1)NCCCN1CCN(c2ccccc2F)CC1	20*	5	0.8	-1.2	22	17	0.014*	0.051*	0.041*	0.039*	0.062*	0.016*
CCOC(=O)C1(Cc2cccc(OC)c2)CCCN(Cc2nccn2CC)C1 (stereo not given)	-0.18	16	0.9	-0.89	35	10	·	·	·	·	·	·
COc1cccc(CNC(=O)c2cc3oc4ccccc4c3n2C)c1OC	7.5*	5	0.9	·	-6	8	0.0091	0.0061	0.036	0.0044	0.02	0.012
O=C(O)CCN(CCC(=O)O)c1nnc(SCc2ccccc2)s1	0.24	11	1	-0.031	-2	-2	·	·	·	·	·	·
O=C(COC(=O)C1CCCC1)NCc1ccc(Cl)cc1	-0.78	1	0.9	-0.085	-8	7	·	·	·	·	·	·
Oc1[nH]c2ccc(Br)cc2c1N=NC(=S)Nc1ccc(F)cc1	25*	·	·	2.4	·	·	0.0062	0.033*	?	0.015*	0.031*	0.018*
CC(=O)c1cccc(NC(=S)NC(=O)c2ccc(C)cc2Cl)c1	21*	13	0.8	0.51	-1	21	0.0058	0.062*	?	0.019*	0.036*	0.019*
COc1ccc2c(=O)c(-c3ccc4c(c3)OCO4)coc2c1	-0.0053	2	1	-0.44	-9	0	·	·	·	·	·	·
CCOc1ccc(/C=N/n2cc(-c3ccccc3)[nH]c2=S)cc1	28*	38	0.6	-0.082	-3	36	?	0.057*	0.033	0.026*	0.053*	0.012*
CCOc1ccc(CCNC(=O)c2cc3sccc3n2C)cc1OCC	3.9*	5	0.8	0.41	-1	18	0.0074	0.0041	?	?	0.017	0.0094
CCOc1c(CNc2nnnn2C)cccc1OC	0.73	-7	0.9	0.068	-6	6	·	·	·	·	·	·
O=S(=O)(NCc1ccccc1)c1ccc(Cl)c(S(=O)(=O)NCc2ccccc2)c1	·	-2	0.8	-0.92	14	19	0.0076	0.0063	?	0.0061	0.013*	0.0097
O=[N+]([O-])c1cccnc1NCCNc1ncc(C(F)(F)F)cc1Cl	·	16	0.9	·	-2	14	·	·	·	·	·	·
O=C(O)CC(c1cccc([N+](=O)[O-])c1)N1Cc2ccccc2C1=O (stereo not given)	-0.82	-6	0.9	1.2	-4	8	·	·	·	·	·	·
COc1ccccc1-c1cc(-c2ccccc2)nc(SC(C(N)=O)c2ccccc2)c1C#N (stereo not given)	-0.015	16	1.1	0.12	3	-10	·	·	·	·	·	·
SMILES	KCC2 mod	WT yeast gro inh	Diaphorase act	ROMK primary	L major viab	Diaph inh CS	KCC2 secondary	KCC2 bumet counter	KCC2 sec2	HEK counter1	KCC2 ouabain	HEK counter2
CN(Cc1ccccc1)S(=O)(=O)c1ccc(NC(=O)C2CCCO2)cc1 (stereo not given)	-0.92	-8	0.8	·	-4	15	·	·	·	·	·	·
COc1ccccc1N(CC(=O)N(c1ccccc1)C(C)C)S(=O)(=O)c1cccs1	-0.98	3	0.9	-2.3	8	15	·	·	·	·	·	·
O=C(NC(=S)Nc1ccc2oc(=O)ccc2c1)c1ccco1	22*	·	·	·	·	·	0.0059	0.049*	0.044*	0.03*	0.046*	0.029*
COc1ccc2nc(N3CCCCC3)c(/C=C3\SC(=S)NC3=O)cc2c1	45*	·	·	·	·	·	0.016*	0.058*	0.032	0.075*	0.045*	0.017*
C=CCn1c(-c2cccnc2Cl)nc2ccccc21	-0.0087	4	0.9	-0.19	-2	10	·	·	·	·	·	·
Cc1ccc(/C=N/NC(=O)Cn2cnc3c2c(=O)n(C)c(=O)n3C)s1	-0.049	-9	0.9	1.2	-1	13	·	·	·	·	·	·
COc1cccc(N2CN(C3CCCCC3)CNC2=S)c1	0.11	·	·	·	·	·	·	·	·	·	·	·
Cc1ccsc1C(=O)Nc1nnc(-c2ccco2)o1	·	2	0.9	·	88*	12	0.013*	0.026*	0.032	0.015*	0.03*	0.011*
CCN(CC)c1ccc2cc(C(=O)Nc3ccccn3)c(=O)oc2c1	i	-2	0.9	·	42	10	0.0031*	?	0.016*	0.0037*	0.0054*	0.0065*
O=C(Cn1ncn2c(cc3ccccc32)c1=O)NCCC1=CCCCC1	0.15	16	0.9	·	1	7	·	·	·	·	·	·
